From the RNAGym collection of RNA variant scans (doi:10.1126/science.aae0568)
Fewer inactive variants are shown than the library holds.

B1: tRNA (parent)
chain: GUUCCGUUGGCGUAAUGGUAACGCGUCUCCCUCCUAAGGAGAAGACUGCGGGUUCGAGUCCCGUACGGAACG

Variants of: B1
Assay: yeast fitness relative to wild type (ratio to wild type); higher = fitter; tRNA-Arg(CCU), competitive growth, 37 C, YPD
Procedure, shortened: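 The tRNA-Arg(CCU) gene variants were made by chemical synthesis with a 3% per-site mutation rate at 69 sites and inserted at the native genomic locus of Saccharomyces cerevisiae. After pooling, the strains were competed in YPD at 37°C for 24 hours in six parallel replicates. Gene amplicons from the start population and each end population were read by 100-nucleotide paired-end sequencing, and Darwinian fitness relative to wild type was taken from genotype frequency changes. Genotypes needed ≥ 100 starting reads, and estimates < 0.5 were set to 0.5.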

Row | Variant | yeast fitness
1 | GUUCCGUUGGCAUAAUGGUUACGCGUCUCCCUCCUAAGGAGAAGACUGCGGGUUCCACUCCCGUACGGAACG | ≤ 0.5
2 | GUUCCGUUGGCAUAAUGGUACCGCGUCUCCCUCCUAAGGAGAAGACUGCGGGUUCGAGUCCCGUACGGAACG | 0.643
3 | GUUCCGUUGGCAUAAUGGUACCGAGUCUCCCUCCUAAGGAGAAGACUGCGGGUUCGAGUCCCGUACGGCACG | 0.933
4 | GUUCCGUUGGCAUAAUGGUACCGCGUCUCCCUCCGAAGGAGAAGACUGCGAGUUCGAGUCCCGUACGGAACG | ≤ 0.5
5 | GUUCCGUUGGCAUAAUGGUAGCGCGUCUCCCUCCUAAGGAGAAGACUGCGGGUUCGAGUCCCGUACGGAACG | 1.04
6 | GUUCCGUUGGCAUAAUGGUAGCGGGUCGCCCUCCUAAGGAGAAGACUGCGGGUUCGAGUCCCGUACGGAACG | 0.992
7 | GUUCCGUUGGCAUAAUGGUAGCGGGUCGCCCUCCUAAGGAGAAGAUUGCGGGUUCGAGUCCCGUACGGAACG | 0.582
8 | GUUCCGUUGGCAUAAUGGUAGCGCGUCUCCAUCCUAAGGAGAAGACUGCGGGUUCGAGUCCCGUACGGAACG | 0.625
9 | GUUCCGUUGGCAUAAUGGUAGCGCGUCUCCAUCCUAAGGAGAAGACUGCGGGUUCGAGUCCCGUUCGGAUCG | ≤ 0.5
10 | GUUCCGUUGGCAUAAUGGUAGCGCGUCUCCCUCUUAAGGAGAAGACUGCGGGUUCGAGUCCCGUACGGAACG | ≤ 0.5
11 | GUUCCGUUGGCAUAAUGGUAUCGCGUCUCCCUCCUAAGGAGAAGACUGCGGGUUCGAGUCCCGUACGGCACG | ≤ 0.5
12 | GUUCCGUUGGCAUAAUGGUAUCGCGUCUCCCUCCUAAGGAGAAGACUGCGGGUUGGAGUAGCGUAGGGAACG | ≤ 0.5
13 | GUUCCGUUGGCAUAAUGGUAUCGCGUCUCCCUCCUAAGGAGAAGACUGCGGGUUUGAGUCCGGUACGGAACG | ≤ 0.5
14 | GUUCCGUUGGCAUAAUGGUAUCGCGUCUCCCUCCUAAGGAGAAGACUGCGGGUUCGAGUCCCGUAUGGCACG | ≤ 0.5
15 | GUUCCGUUGGCAUAAUGGUAACGCGUCUCCCUCCUCAGGAGAAGACUGCGGGUUCGAGUCCCGUACGGAACG | 0.628
16 | GUUCCGUUGGCAUAAUGGUAACGCGUCUCCCUCCUCAGGUCAAGACUGCGGGUUCGAGUCCCGUACGGAACG | 0.576
17 | GUUCCGUUGGCAUAAUGGUAACGCGUCUCCCUCCUCAGGAAAAGACUGCGGGCUCGAGUCCCGUACGGAACG | ≤ 0.5
18 | GUUCCGUUGGCAUAAUGGUAACGCGUCUCCCUCCUCAGGACAAGACUGCGGGUUCGAGUCCCGUACGGAACG | ≤ 0.5
19 | GUUCCGUUGGCAUAAUGGUAACGCGUCUCCCUCCUCAGGAGAAGACUGCGAGUUCGAGUCCCGUACGGAACG | 0.603

Row | Variant | yeast fitness
20 | GUUCCGUUGGCAUAAUGGUAACGCGUCUCCCUCCUGAGGAGAAGACUGCGGGUUCGAGUCCCGUACGGAACG | 0.906
21 | GUUCCGUUGGCAUAAUGGUAACGCGUCUCCCUCCUGAGGAGAAGACUGGGGGUUCGAGUCCCGUACGGAACG | ≤ 0.5
22 | GUUCCGUUGGCAUAAUGGUAACGCGUCUCCCUCCUGAGGAGAAGACUGCGGGUUUGAGUCCCGUACGGUACG | ≤ 0.5
23 | GUUCCGUUGGCAUAAUGGUAACGCGUCUCCCUCCUGAGGAGAAGACGGCGGGUUCGAGUCCCGUACGGAACG | 0.584
24 | GUUCCGUUGGCAUAAUGGUAACGCGUCUCCCUCCUGAGGAGAAGACGGCGGGUUCGAGUCCCGUUCGGAACG | 0.646
25 | GUUCCGUUGGCAUAAUGGUAACGCGUCUCCCUCCUGAGGAGAAGACGGCGGGUCCGAGUCCCGUUCGGAACG | ≤ 0.5
26 | GUUCCGUUGGCAUAAUGGUAACGCGUCUCCCUCCUUCGGAGAGGACUGCGGGUUCGUGUCCCGUACGGAACG | ≤ 0.5
27 | GUUCCGUUGGCAUAAUGGUAACGCGUCUCCCUCCUUGGGAGAAGACUGCGGGUUCGAGUCCCGUACGGAACG | 0.543
28 | GUUCCGUUGGCAUAAUGGUAACGCGUCUCCCUCCUUAGGAGAAGACUGCGGGUUCGAGUCCCAUACGGAACG | ≤ 0.5
29 | GUUCCGUUGGCAUAAUGGUAACGCGUCUCCCUCCUACGGAGAAGCCUGCGGCUUCGAGUCCCGUACGGAUCG | ≤ 0.5
30 | GUUCCGUUGGCAUAAUGGUAACGCGUCUCCCUCCUACGGAGAAGACUGCGGGUUCGAGUCUCGUACGGAACG | ≤ 0.5
31 | GUUCCGUUGGCAUAAUGGUAACGCGUCUCCCUCCUAGGGAGAGGACUGCGGGAUCGACUCCCGUAGGGAACG | ≤ 0.5
32 | GUUCCGUUGGCAUAAUGGUAACGCGUCUCCCUCCUAGGGAGAAGACUGCGGGUUCGAGUCCCGUCCGGAACG | ≤ 0.5
33 | GUUCCGUUGGCAUAAUGGUAACGCGUCUCCCUCCUAGGGAGAAGACUGCGGGUUCGAGUCCCGUGCGGCACG | ≤ 0.5
34 | GUUCCGUUGGCAUAAUGGUAACGCGUCUCCCUCCUAGGCAGAAGACUGCGGGUUCGCGUCCCGUACGGAACG | ≤ 0.5
35 | GUUCCGUUGGCAUAAUGGUAACGCGUCUCCCUCCUAGGGAGAAGACUGCGGGUUCGAGCCCCGUACGGAACG | ≤ 0.5
36 | GUUCCGUUGGCAUAAUGGUAACGCGUCUCCCUCCUAUGGAGAAGACUGCGGGUUCGCGUCCCGUACGGAACG | 0.608
37 | GUUCCGUUGGCAUAAUGGUAACGCGUCUCCCUCCUAAGGCGAAGACUGCGGGUUCGAGUCCCGUACGGAACG | 0.792
